pEC50, pIC50: −log10 of the molar value. Active and inactive are the calls of the source. No cut-off for these calls is given here.
Legend:
[1] = tested on: Rattus norvegicus; experiment: Reduction in peripheral lymphocyte count in orally dosed rat measured after 24 hrs; format: ADME, organism-based
[2] = tested on: Rhesus monkey; experiment: Reduction in peripheral lymphocyte count in orally dosed monkey measured after 24 hrs; format: ADME, organism-based; details: Macaca mulatta
[3] = Protein binding in rat plasma; format: ADME, cell-free; details: read-out: PPB (converted)
[4] = tested on: Mus musculus; experiment: Prevention of onset and severity of disease in C57Bl/6 mouse experimental autoimmune encephalomyelitis model of multiple sclerosis at 0.3 to 3 mg/kg dosed once daily beginning on day 3 and continued to day 25; format: functional, organism-based
Outline: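 Female C57Bl/6 mice immunized with MOG35–55 as autoantigen; oral dosing once daily from day 3 to day 25 in 0.5% methylcellulose vehicle; clinical scores followed beyond end of dosing.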

[5] = tested on: Mus musculus; experiment: Reduction in lymphocyte infiltration in C57Bl/6 mouse experimental autoimmune encephalomyelitis model of multiple sclerosis at 3 mg/kg dosed once daily beginning on day 18 and continued to day 37 by immunofluorescent staining method; format: functional, organism-based; design: dose 3 mg/kg
Outline: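 Therapeutic EAE in female C57Bl/6 mice, dosing from day 18; spinal cord and brain collected day 37; cerebellum sections immunostained for CD45 and CD3 with DAPI counterstain; inflammatory foci and infiltrating lymphocytes assessed.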

[6] = tested on: Rattus norvegicus; experiment: Reduction in ankle diameter in Lewis rat collagen-induced arthritis model at 1 mg/kg, po qd measured on day 17 (reference value: +/- inches); format: functional
Outline: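 Female Lewis rats with collagen-induced arthritis, prophylactic daily oral dosing; ankle diameter (inches) and body weight recorded at day 17 end point; mean ± SEM.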

[7] = tested on: Rattus norvegicus; experiment: Induction of body weight regain in Lewis rat collagen-induced arthritis model at 1 mg/kg, po qd measured on day 17 (reference value: 160.3 +/- 2.3 g); format: functional
[8] = tested on: Rattus norvegicus; experiment: Induction of body weight regain in Lewis rat collagen-induced arthritis model at 3 mg/kg, po qd measured on day 17 (reference value: 160.3 +/- 2.3 g); format: functional
[9] = biological target: Cytochrome P450 3A4 (Homo sapiens, UniProt P08684); experiment: Inhibition of CYP3A4 (unknown origin); format: ADME
[10] = biological target: Cytochrome P450 2C9 (Homo sapiens, UniProt P11712); experiment: Inhibition of CYP2C9 (unknown origin); format: ADME
[11] = biological target: Cytochrome P450 2C19 (Homo sapiens, UniProt P33261); experiment: Inhibition of CYP2C19 (unknown origin); format: ADME
[12] = biological target: Adenosine receptor A3 (Homo sapiens, UniProt P0DMS8); experiment: Binding affinity to human adenosine A3 receptor
[13] = Activation of Inward rectifier potassium channel in human atrial myocytes; format: cell-based; details: Cardiac atrium
Outline: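 In vitro activation of the inward-rectifying potassium channel (IKACh) in human atrial myocytes, run alongside S1P as reference agonist; potency expressed as EC50.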

[14] = tested on: Salmonella typhimurium; experiment: Genotoxicity in Salmonella typhimurium in presence of rat liver S9 fraction by Ames bacterial reverse mutation assay; format: toxicity, organism-based; details: salmonella enterica subsp. enterica serovar typhimurium
[15] = tested on: Salmonella typhimurium; experiment: Genotoxicity in Salmonella typhimurium in absence of rat liver S9 fraction by Ames bacterial reverse mutation assay; format: toxicity, organism-based; details: salmonella enterica subsp. enterica serovar typhimurium
[16] = tested on: Canis familiaris; experiment: Effect on body temperature in telemeterized dog up to 40 mg/kg; format: ADME, organism-based, Canis lupus familiaris; design: dose 40 mg/kg; details: in vivo
Outline: (§1)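 Telemeterized dogs dosed at levels up to 40 mg/kg; pulse pressure, heart rate, body temperature and ECG parameters monitored.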

[17] = tested on: Canis familiaris; experiment: Effect on ECG parameters in telemeterized dog up to 40 mg/kg; format: ADME, organism-based, Canis lupus familiaris; design: dose 40 mg/kg; details: in vivo; outline: as §1
[18] = tested on: Rattus norvegicus; experiment: Effect on neurobehaviour in Sprague-Dawley rat up to 350 mg/kg; format: ADME, organism-based; design: dose 350 mg/kg; details: in vivo
Outline: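 CNS (neurobehavioral) and respiratory safety studies in SD rats, doses up to 350 mg/kg.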

[19] = tested on: Rattus norvegicus; experiment: Toxicity in Sprague-Dawley rat assessed as induction of CNS clinical changes at 1000 mg/kg during 14 day repeat dose study; format: organism-based, Central nervous system; design: dose 1000 mg/kg; details: in vivo, 336 h
Outline: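 14-day repeat-dose rat toxicity study with dose groups of 30, 100, 300 and 1000 mg/kg; animals monitored for tolerability, mortality and CNS clinical signs.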

[20] = Cmax in Sprague-Dawley rat at 1000 mg/kg; format: ADME, organism-based; design: dose 1000 mg/kg; details: in vivo
Outline: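 Sprague–Dawley rats dosed at 300 and 1000 mg/kg in a separate dose-proportionality exposure study; Cmax determined.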

[21] = tested on: Rattus norvegicus; experiment: Effect on liver function in Sprague-Dawley rat at 30 to 1000 mg/kg; format: ADME, organism-based; design: dose 30-1000 mg/kg; details: in vivo
[22] = biological target: T1, Sphingosine 1-phosphate receptor 1 (Homo sapiens, UniProt P21453); experiment: Agonist activity at human S1P1 receptor assessed as cAMP accumulation by HTRF assay; format: functional
Outline: (§2)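 HTRF cyclase (cAMP) functional assay at S1P1 of each species; EC50 taken as mean of three or more replicates; efficacy given as % agonism relative to S1P.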

[23] = biological target: T1, Sphingosine 1-phosphate receptor 1; experiment: Agonist activity at human S1P1 receptor assessed as cAMP accumulation by HTRF assay relative to S1P; format: functional; outline: as §2
[24] = Half life in rat liver microsomes; format: ADME
Outline: (§3)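 Stability on incubation with liver microsomes of each species; half-life reported.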

[25] = biological target: T1, Sphingosine 1-phosphate receptor 1; experiment: Induction of internalization of HA-tagged human S1P1 receptor expressed in CHO cells; format: cell-based
Outline: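 CHO cells expressing HA-tagged human S1P1; receptor internalization measured, IC50 derived.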

[26] = biological target: Sphingosine 1-phosphate receptor 1 (Rattus norvegicus, UniProt P48303); experiment: Agonist activity at rat S1P1 receptor assessed as cAMP accumulation by HTRF assay; format: functional; outline: as §2
[27] = biological target: Sphingosine-1-phosphate receptor 1 (Canis lupus familiaris, UniProt W5VNF7); experiment: Agonist activity at dog S1P1 receptor assessed as cAMP accumulation by HTRF assay; format: functional; outline: as §2
[28] = biological target: Sphingosine-1-phosphate receptor 1 (Canis lupus familiaris) (UniProt W5VNF7); experiment: Agonist activity at dog S1P1 receptor assessed as cAMP accumulation by HTRF assay relative to S1P; format: functional; outline: as §2
[29] = biological target: Sphingosine 1-phosphate receptor 3 (Homo sapiens, UniProt Q99500); experiment: Agonist activity at human S1P3 receptor by beta-arrestin recruitment assay
[30] = biological target: Sphingosine 1-phosphate receptor 4 (Homo sapiens) (UniProt O95977); experiment: Agonist activity at human S1P4 receptor by beta-arrestin recruitment assay relative to S1P
[31] = Half life in dog liver microsomes; format: ADME, Canis lupus familiaris; outline: as §3
[32] = Half life in monkey liver microsomes; format: ADME, Macaca mulatta; details: rhesus monkey; outline: as §3
[33] = Systemic clearance in mouse at 1 mg/kg, iv; format: ADME, organism-based; design: dose 1 mg/kg, route intravenous; details: in vivo
[34] = Systemic clearance in dog at 1 mg/kg, iv; format: ADME, organism-based, Canis lupus familiaris; design: dose 1 mg/kg, route intravenous; details: in vivo
[35] = tested on: Rhesus monkey; experiment: Systemic clearance in monkey at 1 mg/kg, iv relative to liver blood flow; format: ADME, organism-based, Macaca mulatta; design: dose 1 mg/kg, route intravenous; details: in vivo
[36] = Volume of distribution at steady state in mouse at 1 mg/kg, iv; format: ADME, organism-based; design: dose 1 mg/kg, route intravenous; details: in vivo, read-out: Vdss
[37] = Cmax in dog at 1 mg/kg, iv or 3 mg/kg, po; format: ADME, organism-based, Canis lupus familiaris; details: in vivo
Outline: (§4)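 Preclinical iv/po PK; amorphous free acid dosed orally as a suspension in 0.5% methyl cellulose; clearance and Vss from intravenous administration.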

[38] = Tmax in mouse at 1 mg/kg, iv or 1 mg/kg, po; format: ADME, organism-based; details: in vivo
[39] = AUC (0 to infinity) in monkey at 1 mg/kg, iv or 3 mg/kg, po; format: ADME, organism-based, Macaca mulatta; details: rhesus monkey, plasma; outline: as §4
[40] = Elimination half life in dog at 3 mg/kg, po; format: ADME, organism-based, Canis lupus familiaris; design: dose 3 mg/kg, route oral; details: in vivo, read-out: beta t1/2 (converted); outline: as §4
[41] = Oral bioavailability in mouse at 1 mg/kg; format: ADME, organism-based; details: in vivo
[42] = Oral bioavailability in rat at 1 mg/kg; format: ADME, organism-based; details: in vivo

T1 sequence (P21453 whole entry): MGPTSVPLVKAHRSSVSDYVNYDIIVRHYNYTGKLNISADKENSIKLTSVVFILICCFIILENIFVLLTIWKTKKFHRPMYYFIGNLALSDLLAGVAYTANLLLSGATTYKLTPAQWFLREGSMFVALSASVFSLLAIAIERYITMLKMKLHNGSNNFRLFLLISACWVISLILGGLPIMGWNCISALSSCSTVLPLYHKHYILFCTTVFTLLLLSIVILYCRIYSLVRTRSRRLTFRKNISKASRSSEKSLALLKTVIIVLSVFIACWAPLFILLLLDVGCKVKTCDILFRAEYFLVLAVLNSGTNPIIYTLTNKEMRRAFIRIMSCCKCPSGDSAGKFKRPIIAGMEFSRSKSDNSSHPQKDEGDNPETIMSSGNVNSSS
Chain of Sphingosine 1-phosphate receptor 4 (Homo sapiens) (O95977 whole entry): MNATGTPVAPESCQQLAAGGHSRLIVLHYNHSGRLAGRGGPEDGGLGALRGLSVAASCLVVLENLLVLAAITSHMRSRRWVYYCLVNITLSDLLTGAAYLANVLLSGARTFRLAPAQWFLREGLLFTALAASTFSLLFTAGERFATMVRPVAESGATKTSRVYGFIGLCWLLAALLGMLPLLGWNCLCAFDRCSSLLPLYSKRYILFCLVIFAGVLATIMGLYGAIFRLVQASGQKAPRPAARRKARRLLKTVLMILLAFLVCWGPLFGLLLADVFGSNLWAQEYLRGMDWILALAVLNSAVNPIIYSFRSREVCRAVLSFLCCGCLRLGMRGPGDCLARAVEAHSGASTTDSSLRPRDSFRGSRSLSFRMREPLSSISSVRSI
Chain of Cytochrome P450 3A4 (P08684 whole entry): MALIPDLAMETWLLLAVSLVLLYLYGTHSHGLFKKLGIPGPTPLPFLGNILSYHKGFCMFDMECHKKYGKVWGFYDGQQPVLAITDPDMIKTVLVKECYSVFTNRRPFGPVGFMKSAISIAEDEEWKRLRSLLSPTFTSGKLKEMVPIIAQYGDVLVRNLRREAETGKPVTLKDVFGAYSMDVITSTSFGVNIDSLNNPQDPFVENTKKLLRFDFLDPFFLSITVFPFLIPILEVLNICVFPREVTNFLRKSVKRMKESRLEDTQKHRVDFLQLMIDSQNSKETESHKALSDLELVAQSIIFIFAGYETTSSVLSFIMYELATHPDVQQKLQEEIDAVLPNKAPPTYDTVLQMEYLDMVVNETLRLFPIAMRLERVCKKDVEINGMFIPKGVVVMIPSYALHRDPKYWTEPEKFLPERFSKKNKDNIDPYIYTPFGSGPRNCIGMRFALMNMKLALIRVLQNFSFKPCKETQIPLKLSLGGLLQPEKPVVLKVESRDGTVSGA
Chain of Cytochrome P450 2C9 (P11712 whole entry): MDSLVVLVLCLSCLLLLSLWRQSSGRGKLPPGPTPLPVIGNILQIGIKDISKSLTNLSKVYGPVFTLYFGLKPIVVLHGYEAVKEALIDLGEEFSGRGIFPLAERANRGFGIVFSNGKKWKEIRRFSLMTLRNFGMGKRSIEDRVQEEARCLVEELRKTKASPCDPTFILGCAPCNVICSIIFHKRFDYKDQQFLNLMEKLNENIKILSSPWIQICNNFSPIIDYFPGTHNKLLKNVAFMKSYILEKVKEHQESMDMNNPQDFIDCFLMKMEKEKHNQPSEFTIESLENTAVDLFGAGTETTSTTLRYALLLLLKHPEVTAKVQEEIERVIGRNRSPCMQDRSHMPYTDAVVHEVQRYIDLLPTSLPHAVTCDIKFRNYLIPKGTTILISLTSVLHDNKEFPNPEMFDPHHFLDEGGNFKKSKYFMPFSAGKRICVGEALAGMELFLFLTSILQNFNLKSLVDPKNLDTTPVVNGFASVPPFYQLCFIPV
Chain of Sphingosine 1-phosphate receptor 1 (Rattus norvegicus, UniProt P48303) (P48303 whole entry): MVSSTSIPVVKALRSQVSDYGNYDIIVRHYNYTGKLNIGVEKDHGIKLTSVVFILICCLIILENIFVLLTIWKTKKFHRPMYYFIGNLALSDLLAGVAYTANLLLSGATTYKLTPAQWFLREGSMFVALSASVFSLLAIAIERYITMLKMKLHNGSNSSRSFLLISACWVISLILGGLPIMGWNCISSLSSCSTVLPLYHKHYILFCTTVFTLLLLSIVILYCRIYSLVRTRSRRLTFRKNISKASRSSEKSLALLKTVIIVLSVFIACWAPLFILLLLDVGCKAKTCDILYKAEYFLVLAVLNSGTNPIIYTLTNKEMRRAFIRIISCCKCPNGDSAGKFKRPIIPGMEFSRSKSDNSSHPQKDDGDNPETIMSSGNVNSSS
Chain of Adenosine receptor A3 (P0DMS8 whole entry): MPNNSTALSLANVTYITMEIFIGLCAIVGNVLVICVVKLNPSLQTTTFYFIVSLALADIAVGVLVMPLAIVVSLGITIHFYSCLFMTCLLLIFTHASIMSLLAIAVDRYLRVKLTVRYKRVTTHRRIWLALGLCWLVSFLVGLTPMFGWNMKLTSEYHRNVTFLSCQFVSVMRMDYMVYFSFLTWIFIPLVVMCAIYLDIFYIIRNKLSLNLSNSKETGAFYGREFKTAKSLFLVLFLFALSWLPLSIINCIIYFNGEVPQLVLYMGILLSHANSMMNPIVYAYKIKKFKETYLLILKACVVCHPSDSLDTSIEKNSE
Chain of Sphingosine 1-phosphate receptor 3 (Q99500 whole entry): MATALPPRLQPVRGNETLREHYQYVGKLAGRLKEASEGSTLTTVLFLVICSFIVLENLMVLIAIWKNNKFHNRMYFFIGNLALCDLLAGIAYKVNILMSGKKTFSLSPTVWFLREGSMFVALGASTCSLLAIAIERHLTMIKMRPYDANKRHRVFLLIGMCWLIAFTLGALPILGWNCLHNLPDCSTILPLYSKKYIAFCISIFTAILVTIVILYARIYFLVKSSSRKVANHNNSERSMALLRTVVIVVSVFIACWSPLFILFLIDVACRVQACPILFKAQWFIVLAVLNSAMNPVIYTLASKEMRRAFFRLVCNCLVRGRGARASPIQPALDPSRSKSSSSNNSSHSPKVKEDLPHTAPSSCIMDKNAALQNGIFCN
Chain of Sphingosine-1-phosphate receptor 1 (W5VNF7 whole entry): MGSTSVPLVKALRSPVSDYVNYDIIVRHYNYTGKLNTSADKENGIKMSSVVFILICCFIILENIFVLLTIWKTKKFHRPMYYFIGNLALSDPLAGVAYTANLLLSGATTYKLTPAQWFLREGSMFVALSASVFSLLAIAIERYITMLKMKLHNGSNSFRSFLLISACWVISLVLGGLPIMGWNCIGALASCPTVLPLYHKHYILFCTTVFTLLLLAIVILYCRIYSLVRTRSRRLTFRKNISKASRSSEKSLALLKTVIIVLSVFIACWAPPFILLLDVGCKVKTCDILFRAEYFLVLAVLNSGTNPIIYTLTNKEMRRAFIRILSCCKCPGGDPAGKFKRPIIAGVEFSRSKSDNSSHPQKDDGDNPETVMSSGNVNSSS
Chain of Sphingosine-1-phosphate receptor 1 (Canis lupus familiaris) (W5VNF7 as listed by the source): as the sequence (W5VNF7 whole entry) above
Chain of Cytochrome P450 2C19 (P33261 whole entry): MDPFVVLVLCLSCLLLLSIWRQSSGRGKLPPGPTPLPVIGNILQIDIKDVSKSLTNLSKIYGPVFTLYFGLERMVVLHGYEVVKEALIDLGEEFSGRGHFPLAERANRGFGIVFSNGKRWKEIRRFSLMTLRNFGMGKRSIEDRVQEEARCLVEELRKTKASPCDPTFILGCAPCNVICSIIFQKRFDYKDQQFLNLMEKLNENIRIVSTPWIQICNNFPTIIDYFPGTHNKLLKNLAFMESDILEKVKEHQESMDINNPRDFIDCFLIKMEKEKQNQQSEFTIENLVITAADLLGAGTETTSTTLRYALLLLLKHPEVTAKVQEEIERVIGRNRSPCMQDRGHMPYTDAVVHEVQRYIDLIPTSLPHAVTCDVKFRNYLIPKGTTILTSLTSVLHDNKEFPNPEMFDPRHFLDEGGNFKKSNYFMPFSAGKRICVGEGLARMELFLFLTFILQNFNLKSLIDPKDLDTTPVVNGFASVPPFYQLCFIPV

O=C(O)C[C@H]1CCc2c1[nH]c1ccc(OCc3ccc(C4CCCC4)c(C(F)(F)F)c3)cc21 [ETRASIMOD]
pIC50 [1]: 7.29 | pIC50 [2]: 7.01 | fraction unbound [3]: 0.02 | Activity [4]: Active | Activity [5]: Active | Activity [6]: 0.2803 inches | Activity [7]: 178.6 g | Activity [8]: 182.3 g | pIC50 [9]: < 4.30 | pIC50 [10]: < 4.30 | pIC50 [11]: < 4.30 | pIC50 [12]: 5.48 | pEC50 [13]: 7.52 | Activity [14]: Non-toxic | Activity [15]: Non-toxic | Activity [16]: Non-toxic | Activity [17]: Non-toxic | Activity [18]: Non-toxic | Activity [19]: Toxic | Cmax [20]: 183 µM | Activity [21]: Non-toxic | pEC50 [22]: 10.40 | Emax [23]: 102% | half-life [24]: > 1 h | pIC50 [25]: 8.73 | pEC50 [26]: 9.49 | pEC50 [27]: 9.47 | Emax [28]: 87% | pEC50 [29]: < 5.00 | Emax [30]: 63% | half-life [31]: > 1 h | half-life [32]: > 1 h | clearance [33]: 1.83 mL/min/kg | clearance [34]: 0.23 mL/min/kg | CL [35]: 2.23% | Vd [36]: 1.93 L/kg | Cmax [37]: 3710 ng/mL | Tmax [38]: 8 h | AUC(0-inf) [39]: 23100 ng·h/mL | half-life [40]: 28.8 h | bioavailability [41]: 100% | bioavailability [42]: 54%
